Measurements reported in ChEMBL document CHEMBL1126152, “Fluoronaphthyridines as antibacterial agents. 4. Synthesis and structure-activity relationships of 5-substituted-6-fluoro-7-(cycloalkylamino)-1,4-dihydro-4-oxo-1,8- naphthyridine-3-carboxylic acids” (J Med Chem, 1992).
Converted amounts (≈) assume the structure as drawn.

What was measured:
Staphylococcus aureus [1] = test: Antibacterial activity against Staphylococcus aureus; assay type: functional
Proteus mirabilis = test: In vitro for antibacterial activity against Proteus mirabilis; assay type: functional
Outline: (§1)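 MIC by serial 2-fold broth dilution in nutrient broth with an inoculum of 10^6 CFU/mL. Compound range was 0.0005–250 μg/mL. Plates were incubated 18 h at 37 °C. MIC was taken as the lowest concentration preventing visible growth.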

Enterococcus faecalis = test: In vitro for antibacterial activity against Enterococcus faecalis; assay type: functional; outline: as §1
Morganella morganii = test: In vitro for antibacterial activity against Morganella morganii; assay type: functional; outline: as §1
Streptococcus pneumoniae [2] = test: Antibacterial activity against Streptococcus pneumoniae; assay type: functional
Enterobacter cloacae = test: In vitro for antibacterial activity against Enterobacter cloacae; assay type: functional
Bacteroides fragilis = test: In vitro for antibacterial activity against […].; assay type: functional; outline: as §1
Escherichia coli [3] = test: In vitro for antibacterial activity against Escherichia coli; assay type: functional; outline: as §1
Serratia marcescens = test: In vitro for antibacterial activity against Serratia marcescens; assay type: functional; outline: as §1
Klebsiella pneumoniae = test: In vitro for antibacterial activity against Klebsiella pneumoniae; assay type: functional; outline: as §1
Pseudomonas aeruginosa [4] = test: In vitro for antibacterial activity against Pseudomonas aeruginosa; assay type: functional; outline: as §1
Streptococcus pneumoniae [5] = test: animal or person; assay type: functional; details: in Mus musculus, po, read-out: PD50
Escherichia coli [6] = test: Compound was tested for […] against Escherichia coli A 15119 after oral administration of drug in mice; assay type: functional; details: read-out: PD50
Outline: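 Mouse protection test against systemic infection. Compound was dissolved in sterile water and given orally to female OF1-strain Swiss mice weighing 18–25 g, with five mice per group.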

[7] = Solubility was measured at PH - 7.2 buffer
Staphylococcus aureus [8] = test: animal or person; assay type: functional; details: in Mus musculus, po, read-out: PD50
[9] = Lethal dose was determined in OF1-strain female Swiss mice after intra venous administration of the drug; details: mouse, in vivo, iv
[10] = Partition coefficient (logD); details: octanol/water
Pseudomonas aeruginosa [11] = test: animal or person; assay type: functional; details: in Mus musculus, po, read-out: PD50
[12] = Lethal dose was determined in OF1-strain female Swiss mice after oral administration of the drug; details: mouse, in vivo
Mus musculus = species: Mus musculus; details: in vivo
in vivo = details: mouse, plasma, T1/2
[13] = % dose recovered in mouse urine; details: % recovery

Row | Compound | MIC (Staphylococcus aureus [1]) [µg/mL] | MIC (Proteus mirabilis) [µg/mL] | MIC (Enterococcus faecalis) [µg/mL] | MIC (Morganella morganii) [µg/mL] | MIC (Streptococcus pneumoniae [2]) [µg/mL] | MIC (Enterobacter cloacae) [µg/mL] | MIC (Bacteroides fragilis) [µg/mL] | MIC (Escherichia coli [3]) [µg/mL] | MIC (Serratia marcescens) [µg/mL] | MIC (Klebsiella pneumoniae) [µg/mL] | MIC (Pseudomonas aeruginosa [4]) [µg/mL] | logD [10] | also measured
1 | Cc1c(F)c(N2CC3CC2CN3)nc2c1c(=O)c(C(=O)O)cn2C1CC1 (stereo not given) | 0.002 (≈ 0.00558 µM) | 0.016 (≈ 0.0446 µM) | 0.13 (≈ 0.363 µM) | 0.016 (≈ 0.0446 µM) | 0.13 (≈ 0.363 µM) | 0.002 (≈ 0.00558 µM) | 1 (≈ 2.79 µM) | 0.002 (≈ 0.00558 µM) | 0.03 (≈ 0.0837 µM) | 0.002 (≈ 0.00558 µM) | 0.25 (≈ 0.698 µM) | 0.48 | ED50 (Streptococcus pneumoniae [5]): 43 mg/kg; ED50 (Escherichia coli [6]): 0.9 mg/kg; solubility [7]: 20 µg/mL (≈ 55.8 µM); ED50 (Staphylococcus aureus [8]): 5.4 mg/kg; LD50 [9]: 131 mg/kg; ED50 (Pseudomonas aeruginosa [11]): 2.7 mg/kg; LD50 [12]: 1750 mg/kg
2 | N[C@H]1CCN(c2nc3c(cc2F)c(=O)c(C(=O)O)cn3-c2ccc(F)cc2F)C1 | 0.008 (≈ 0.0198 µM) | 0.03 (≈ 0.0742 µM) | 0.13 (≈ 0.322 µM) | 0.06 (≈ 0.148 µM) | 0.06 (≈ 0.148 µM) | 0.016 (≈ 0.0396 µM) | 0.5 (≈ 1.24 µM) | 0.008 (≈ 0.0198 µM) | 0.06 (≈ 0.148 µM) | 0.008 (≈ 0.0198 µM) | 0.25 (≈ 0.618 µM) |  | 
3 | Cc1c(F)c(N2CC[C@H](N)C2)nc2c1c(=O)c(C(=O)O)cn2-c1ccc(F)cc1F | 0.002 (≈ 0.00478 µM) | 0.008 (≈ 0.0191 µM) | 0.06 (≈ 0.143 µM) | 0.03 (≈ 0.0717 µM) | 0.03 (≈ 0.0717 µM) | 0.002 (≈ 0.00478 µM) | 0.25 (≈ 0.598 µM) | 0.002 (≈ 0.00478 µM) | 0.03 (≈ 0.0717 µM) | 0.002 (≈ 0.00478 µM) | 0.25 (≈ 0.598 µM) | 1.22 | ED50 (Streptococcus pneumoniae [5]): 7.9 mg/kg; ED50 (Escherichia coli [6]): 1.8 mg/kg; solubility [7]: 50 µg/mL (≈ 120 µM); ED50 (Staphylococcus aureus [8]): 1.7 mg/kg; LD50 [9]: 84 mg/kg; ED50 (Pseudomonas aeruginosa [11]): 2.2 mg/kg; LD50 [12]: 2500 mg/kg
4 | O=C(O)c1cn(-c2ccc(F)cc2F)c2nc(N3CC4CC3CN4)c(F)cc2c1=O (stereo not given) | 0.016 (≈ 0.0384 µM) | 0.03 (≈ 0.0721 µM) | 0.5 (≈ 1.2 µM) | 0.06 (≈ 0.144 µM) | 0.25 (≈ 0.6 µM) | 0.016 (≈ 0.0384 µM) | 1 (≈ 2.4 µM) | 0.004 (≈ 0.00961 µM) | 0.06 (≈ 0.144 µM) | 0.008 (≈ 0.0192 µM) | 0.25 (≈ 0.6 µM) |  | T1/2 (Mus musculus): 1.48 h; half-life (in vivo): 1.72 h; ED50 (Staphylococcus aureus [8]): 9.5 mg/kg; ED50 (Pseudomonas aeruginosa [11]): 2.7 mg/kg; dose excreted [13]: 7%
5 | N[C@H]1CCN(c2nc3c(c(-c4ccccc4)c2F)c(=O)c(C(=O)O)cn3C2CC2)C1 | 2 (≈ 4.9 µM) | 16 (≈ 39.2 µM) | 64 (≈ 157 µM) | 8 (≈ 19.6 µM) | 8 (≈ 19.6 µM) | 2 (≈ 4.9 µM) | 125 (≈ 306 µM) | 1 (≈ 2.45 µM) | 16 (≈ 39.2 µM) | 2 (≈ 4.9 µM) | 32 (≈ 78.3 µM) |  | 
6 | Cc1c(F)c(N2CC[C@H](N)C2)nc2c1c(=O)c(C(=O)O)cn2C(C)(C)CF | 0.25 (≈ 0.657 µM) | 0.5 (≈ 1.31 µM) | 2 (≈ 5.26 µM) | 0.5 (≈ 1.31 µM) | 2 (≈ 5.26 µM) | 0.25 (≈ 0.657 µM) | 2 (≈ 5.26 µM) | 0.016 (≈ 0.0421 µM) | 0.5 (≈ 1.31 µM) | 0.03 (≈ 0.0789 µM) | 2 (≈ 5.26 µM) |  | 

Second part, led by results:

Row | MIC (Staphylococcus aureus [1]) [µg/mL] | MIC (Proteus mirabilis) [µg/mL] | MIC (Enterococcus faecalis) [µg/mL] | MIC (Morganella morganii) [µg/mL] | MIC (Streptococcus pneumoniae [2]) [µg/mL] | MIC (Enterobacter cloacae) [µg/mL] | MIC (Bacteroides fragilis) [µg/mL] | MIC (Escherichia coli [3]) [µg/mL] | MIC (Serratia marcescens) [µg/mL] | MIC (Klebsiella pneumoniae) [µg/mL] | MIC (Pseudomonas aeruginosa [4]) [µg/mL] | Compound | logD [10] | also measured
7 | 0.004 (≈ 0.0115 µM) | 0.13 (≈ 0.373 µM) | 0.06 (≈ 0.172 µM) | 0.13 (≈ 0.373 µM) | 0.008 (≈ 0.023 µM) | 0.03 (≈ 0.0861 µM) | 1 (≈ 2.87 µM) | 0.02 (≈ 0.0574 µM) | 0.25 (≈ 0.718 µM) | 0.03 (≈ 0.0861 µM) | 0.25 (≈ 0.718 µM) | CC(C)(C)n1cc(C(=O)O)c(=O)c2cc(F)c(N3CC[C@H](N)C3)nc21 |  | 
8 | 0.03 (≈ 0.0819 µM) | 0.5 (≈ 1.36 µM) | 4 (≈ 10.9 µM) | 0.06 (≈ 0.164 µM) | 0.03 (≈ 0.0819 µM) | 0.13 (≈ 0.355 µM) | 16 (≈ 43.7 µM) | 0.03 (≈ 0.0819 µM) | 0.25 (≈ 0.682 µM) | 0.03 (≈ 0.0819 µM) | 1 (≈ 2.73 µM) | CC(C)(CF)n1cc(C(=O)O)c(=O)c2cc(F)c(N3CC[C@H](N)C3)nc21 | -0.56 | 
9 | 0.5 (≈ 1.39 µM) | 8 (≈ 22.2 µM) | 16 (≈ 44.4 µM) | 4 (≈ 11.1 µM) | 0.25 (≈ 0.694 µM) | 1 (≈ 2.77 µM) | 1 (≈ 2.77 µM) | 0.5 (≈ 1.39 µM) | 1 (≈ 2.77 µM) | 1 (≈ 2.77 µM) | 16 (≈ 44.4 µM) | CCc1c(F)c(N2CCNCC2)nc2c1c(=O)c(C(=O)O)cn2C1CC1 |  | 
10 | 0.06 (≈ 0.172 µM) | 0.13 (≈ 0.373 µM) | 1 (≈ 2.87 µM) | 0.06 (≈ 0.172 µM) | 1 (≈ 2.87 µM) | 0.06 (≈ 0.172 µM) | 8 (≈ 23 µM) | 0.02 (≈ 0.0574 µM) | 0.06 (≈ 0.172 µM) | 0.03 (≈ 0.0861 µM) | 0.5 (≈ 1.44 µM) | CC(C)(C)n1cc(C(=O)O)c(=O)c2cc(F)c(N3CCNCC3)nc21 | -0.33 | solubility [7]: 820 µg/mL (≈ 2350 µM)
11 | 0.016 (≈ 0.0382 µM) | 0.25 (≈ 0.598 µM) | 1 (≈ 2.39 µM) | 0.13 (≈ 0.311 µM) | 0.25 (≈ 0.598 µM) | 0.03 (≈ 0.0717 µM) | 4 (≈ 9.56 µM) | 0.016 (≈ 0.0382 µM) | 0.25 (≈ 0.598 µM) | 0.03 (≈ 0.0717 µM) | 1 (≈ 2.39 µM) | Cc1c(F)c(N2CCNCC2)nc2c1c(=O)c(C(=O)O)cn2-c1ccc(F)cc1F |  | 
